Experimental data from ChEMBL document CHEMBL4828755, “A sulfonyl fluoride derivative inhibits EGFRL858R/T790M/C797S by covalent modification of the catalytic lysine” (Eur J Med Chem, 2021).
The source made the active and inactive calls. No cut-off for these calls is given here.

Columns and labels:
[1] = biological target: Epidermal growth factor receptor (Homo sapiens, UniProt P00533, C797S/L858R/T790M); test: Inhibition of EGFR L858R/T790M/C797S triple mutant (unknown origin) using […] preincubated with enzyme and ATP at Km for 3 hrs followed by substrate addition and measured after 1 hr by TR-FRET assay
[2] = biological target: Platelet-derived growth factor receptor alpha (Homo sapiens) (UniProt P16234); test: Inhibition of GST-tagged human recombinant PDGFR alpha (550 to 1089 residues) expressed in baculovirus expression system at 1 uM by Z'-LYTE assay
Platelet-derived growth factor receptor alpha (Homo sapiens), sequence (P16234 whole entry, the tested form may be a part): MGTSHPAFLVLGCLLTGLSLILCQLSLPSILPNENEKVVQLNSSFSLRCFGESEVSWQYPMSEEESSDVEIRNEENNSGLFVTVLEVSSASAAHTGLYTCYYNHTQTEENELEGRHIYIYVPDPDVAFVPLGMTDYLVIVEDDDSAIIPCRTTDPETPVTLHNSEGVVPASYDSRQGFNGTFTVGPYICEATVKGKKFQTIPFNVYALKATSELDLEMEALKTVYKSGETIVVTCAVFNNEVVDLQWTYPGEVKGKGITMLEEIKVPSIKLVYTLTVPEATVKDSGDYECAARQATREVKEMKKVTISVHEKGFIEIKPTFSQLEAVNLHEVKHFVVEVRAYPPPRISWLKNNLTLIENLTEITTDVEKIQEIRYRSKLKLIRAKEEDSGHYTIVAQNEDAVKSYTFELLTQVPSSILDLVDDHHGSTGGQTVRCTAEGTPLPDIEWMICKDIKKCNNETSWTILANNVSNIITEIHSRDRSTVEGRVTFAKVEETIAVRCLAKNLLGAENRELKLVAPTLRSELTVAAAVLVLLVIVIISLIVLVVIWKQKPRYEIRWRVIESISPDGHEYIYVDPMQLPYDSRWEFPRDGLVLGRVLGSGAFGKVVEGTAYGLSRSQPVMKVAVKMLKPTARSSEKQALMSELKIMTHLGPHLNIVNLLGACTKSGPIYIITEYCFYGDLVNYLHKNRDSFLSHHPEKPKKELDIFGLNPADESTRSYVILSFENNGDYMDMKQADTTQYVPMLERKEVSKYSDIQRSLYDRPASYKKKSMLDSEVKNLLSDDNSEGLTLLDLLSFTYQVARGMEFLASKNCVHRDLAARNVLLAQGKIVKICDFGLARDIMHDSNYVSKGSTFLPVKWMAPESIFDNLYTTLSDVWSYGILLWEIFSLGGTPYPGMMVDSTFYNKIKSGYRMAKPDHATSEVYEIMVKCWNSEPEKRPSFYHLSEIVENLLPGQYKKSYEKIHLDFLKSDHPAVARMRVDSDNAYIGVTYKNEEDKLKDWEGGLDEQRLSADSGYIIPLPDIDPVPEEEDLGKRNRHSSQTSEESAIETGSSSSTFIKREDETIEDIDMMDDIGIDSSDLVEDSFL
Method in brief: (§1)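 Z'-LYTE FRET kinase panel; phosphorylation of a reference peptide measured with ATP at each enzyme's Km. Compounds tested in 1% DMSO at 0.1 and/or 1 μM. Values are means of two independent experiments with standard deviations.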

[3] = biological target: Proto-oncogene tyrosine-protein kinase Src (Homo sapiens) (UniProt P12931); test: Inhibition of C-terminal His-tagged human recombinant SRC expressed in baculovirus expression system at 1 uM by Z'-LYTE assay; method in brief: as §1
Proto-oncogene tyrosine-protein kinase Src (Homo sapiens), sequence (P12931 2-536 limits assumed): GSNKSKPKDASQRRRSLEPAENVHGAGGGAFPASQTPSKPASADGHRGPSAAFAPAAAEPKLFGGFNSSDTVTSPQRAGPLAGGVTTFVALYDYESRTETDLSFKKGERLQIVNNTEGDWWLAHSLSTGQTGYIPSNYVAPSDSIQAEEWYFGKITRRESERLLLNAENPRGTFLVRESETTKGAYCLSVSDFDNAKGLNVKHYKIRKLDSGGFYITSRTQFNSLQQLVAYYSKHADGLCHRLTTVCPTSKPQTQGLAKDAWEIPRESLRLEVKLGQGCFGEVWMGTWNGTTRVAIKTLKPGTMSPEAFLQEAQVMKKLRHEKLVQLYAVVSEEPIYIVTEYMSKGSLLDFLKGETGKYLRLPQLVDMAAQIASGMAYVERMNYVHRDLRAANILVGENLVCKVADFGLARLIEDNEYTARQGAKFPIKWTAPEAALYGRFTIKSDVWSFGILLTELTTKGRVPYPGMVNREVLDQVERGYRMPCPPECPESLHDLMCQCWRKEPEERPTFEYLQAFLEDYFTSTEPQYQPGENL

[4] = biological target: T1, Epidermal growth factor receptor (Homo sapiens, UniProt P00533); format: ADME
T1 sequence (P00533 whole entry): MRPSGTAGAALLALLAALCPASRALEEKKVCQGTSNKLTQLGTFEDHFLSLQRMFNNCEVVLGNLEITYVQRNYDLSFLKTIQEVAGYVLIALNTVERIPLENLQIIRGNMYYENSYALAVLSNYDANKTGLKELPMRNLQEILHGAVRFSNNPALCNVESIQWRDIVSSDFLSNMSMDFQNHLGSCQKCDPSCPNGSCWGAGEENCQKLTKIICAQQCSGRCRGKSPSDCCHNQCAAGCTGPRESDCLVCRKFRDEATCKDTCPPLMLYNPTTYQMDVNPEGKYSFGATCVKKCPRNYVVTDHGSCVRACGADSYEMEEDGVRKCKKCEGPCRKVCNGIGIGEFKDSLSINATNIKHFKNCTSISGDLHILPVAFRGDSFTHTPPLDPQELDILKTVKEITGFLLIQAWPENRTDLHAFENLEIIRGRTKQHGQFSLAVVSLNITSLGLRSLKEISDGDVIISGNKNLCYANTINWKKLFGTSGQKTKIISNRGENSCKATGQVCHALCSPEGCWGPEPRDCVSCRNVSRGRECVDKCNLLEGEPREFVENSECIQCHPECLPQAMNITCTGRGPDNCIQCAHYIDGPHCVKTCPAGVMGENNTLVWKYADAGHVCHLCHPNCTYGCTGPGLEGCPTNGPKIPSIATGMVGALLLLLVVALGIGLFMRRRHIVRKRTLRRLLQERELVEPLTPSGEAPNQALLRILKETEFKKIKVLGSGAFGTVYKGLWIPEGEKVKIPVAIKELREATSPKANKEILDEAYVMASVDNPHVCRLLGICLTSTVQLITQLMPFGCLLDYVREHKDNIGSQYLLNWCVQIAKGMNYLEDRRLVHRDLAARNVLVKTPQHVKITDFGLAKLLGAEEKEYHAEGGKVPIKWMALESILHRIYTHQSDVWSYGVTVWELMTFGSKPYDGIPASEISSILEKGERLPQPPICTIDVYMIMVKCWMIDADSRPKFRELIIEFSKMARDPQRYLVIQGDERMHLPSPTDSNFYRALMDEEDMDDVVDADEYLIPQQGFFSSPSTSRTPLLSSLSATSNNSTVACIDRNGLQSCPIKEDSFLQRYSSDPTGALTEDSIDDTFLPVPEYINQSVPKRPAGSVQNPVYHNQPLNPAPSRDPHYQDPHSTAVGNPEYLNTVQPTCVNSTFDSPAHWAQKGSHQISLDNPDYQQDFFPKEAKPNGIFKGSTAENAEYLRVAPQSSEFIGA

[5] = biological target: T2, Inhibitor of nuclear factor kappa-B kinase subunit beta (Homo sapiens) (UniProt O14920); test: Inhibition of GST-tagged human full length recombinant IKKbeta expressed in baculovirus expression system at 1 uM by Z'-LYTE assay; method in brief: as §1
T2 sequence (whole entry): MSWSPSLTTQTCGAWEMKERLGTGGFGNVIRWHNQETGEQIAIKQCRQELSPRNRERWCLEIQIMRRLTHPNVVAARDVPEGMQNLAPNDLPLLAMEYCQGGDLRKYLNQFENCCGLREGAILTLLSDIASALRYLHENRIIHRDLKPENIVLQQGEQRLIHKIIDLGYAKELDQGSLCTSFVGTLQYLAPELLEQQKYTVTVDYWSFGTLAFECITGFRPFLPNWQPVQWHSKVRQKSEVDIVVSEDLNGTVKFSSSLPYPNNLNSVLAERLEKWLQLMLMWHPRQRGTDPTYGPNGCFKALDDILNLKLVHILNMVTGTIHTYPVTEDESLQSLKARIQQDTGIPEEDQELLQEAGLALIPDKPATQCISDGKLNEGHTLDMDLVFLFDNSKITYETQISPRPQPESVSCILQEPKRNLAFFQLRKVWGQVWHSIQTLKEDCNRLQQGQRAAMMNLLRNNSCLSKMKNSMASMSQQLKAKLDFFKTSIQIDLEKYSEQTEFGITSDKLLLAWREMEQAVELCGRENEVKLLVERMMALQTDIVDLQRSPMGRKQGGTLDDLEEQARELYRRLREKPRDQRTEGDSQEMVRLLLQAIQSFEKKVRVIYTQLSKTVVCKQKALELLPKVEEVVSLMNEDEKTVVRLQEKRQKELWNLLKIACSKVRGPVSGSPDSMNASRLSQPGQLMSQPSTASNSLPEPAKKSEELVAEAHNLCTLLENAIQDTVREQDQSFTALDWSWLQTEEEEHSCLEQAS

[6] = biological target: Cyclin-dependent kinase 2 (Homo sapiens) (UniProt P24941); test: Inhibition of human recombinant CDK2 at 1 uM by Z'-LYTE assay; method in brief: as §1
[7] = biological target: Vascular endothelial growth factor receptor 2 (Homo sapiens) (UniProt P35968); test: Inhibition of His-tagged human recombinant VEGFR2 (789 to 1356 residues) expressed in baculovirus expression system at 1 uM by Z'-LYTE assay; method in brief: as §1
[8] = biological target: Rho-associated protein kinase 1 (Homo sapiens) (UniProt Q13464); test: Inhibition of GST-tagged human recombinant ROCK1 (1 to 535 residues) expressed in baculovirus expression system at 1 uM by Z'-LYTE assay; method in brief: as §1
Rho-associated protein kinase 1 (Homo sapiens), sequence (Q13464 2-1354 limits assumed): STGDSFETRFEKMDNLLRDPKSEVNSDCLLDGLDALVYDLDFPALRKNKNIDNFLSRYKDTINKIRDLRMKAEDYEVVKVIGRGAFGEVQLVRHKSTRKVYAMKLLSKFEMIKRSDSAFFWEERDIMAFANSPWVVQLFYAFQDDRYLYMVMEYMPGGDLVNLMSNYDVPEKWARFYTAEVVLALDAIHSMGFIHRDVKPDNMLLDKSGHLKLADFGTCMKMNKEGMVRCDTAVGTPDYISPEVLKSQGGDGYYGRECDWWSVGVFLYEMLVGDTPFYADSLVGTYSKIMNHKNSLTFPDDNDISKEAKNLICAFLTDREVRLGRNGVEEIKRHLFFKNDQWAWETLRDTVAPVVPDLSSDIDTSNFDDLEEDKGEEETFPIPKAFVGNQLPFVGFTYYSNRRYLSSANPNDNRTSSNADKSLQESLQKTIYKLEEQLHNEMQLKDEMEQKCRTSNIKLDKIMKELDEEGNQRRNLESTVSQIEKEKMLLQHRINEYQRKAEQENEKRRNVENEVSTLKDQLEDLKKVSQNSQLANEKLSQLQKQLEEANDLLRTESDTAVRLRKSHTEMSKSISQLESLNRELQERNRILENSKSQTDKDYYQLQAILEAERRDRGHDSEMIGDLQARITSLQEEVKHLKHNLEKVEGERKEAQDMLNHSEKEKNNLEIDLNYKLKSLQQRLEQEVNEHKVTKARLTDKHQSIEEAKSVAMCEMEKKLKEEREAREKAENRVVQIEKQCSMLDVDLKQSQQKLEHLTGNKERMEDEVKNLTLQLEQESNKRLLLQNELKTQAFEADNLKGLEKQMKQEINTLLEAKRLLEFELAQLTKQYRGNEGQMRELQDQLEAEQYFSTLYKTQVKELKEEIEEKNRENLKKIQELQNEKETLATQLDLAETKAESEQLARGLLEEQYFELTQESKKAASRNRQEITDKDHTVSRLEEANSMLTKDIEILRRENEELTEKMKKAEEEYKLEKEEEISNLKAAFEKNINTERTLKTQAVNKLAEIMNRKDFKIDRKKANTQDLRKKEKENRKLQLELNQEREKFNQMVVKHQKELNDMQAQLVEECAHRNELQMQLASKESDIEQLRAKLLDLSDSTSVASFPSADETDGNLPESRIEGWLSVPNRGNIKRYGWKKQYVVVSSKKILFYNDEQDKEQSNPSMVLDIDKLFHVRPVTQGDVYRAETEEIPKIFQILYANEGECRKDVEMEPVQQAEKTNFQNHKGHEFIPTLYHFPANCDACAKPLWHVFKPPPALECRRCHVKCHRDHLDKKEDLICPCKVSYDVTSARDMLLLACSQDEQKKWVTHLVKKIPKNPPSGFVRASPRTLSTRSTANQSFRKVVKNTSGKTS

[9] = biological target: T3, Aurora kinase A (Homo sapiens) (UniProt O14965); test: Inhibition of His-tagged human full length recombinant AURKA expressed in baculovirus expression system at 1 uM by Z'-LYTE assay; method in brief: as §1
T3 sequence (whole entry): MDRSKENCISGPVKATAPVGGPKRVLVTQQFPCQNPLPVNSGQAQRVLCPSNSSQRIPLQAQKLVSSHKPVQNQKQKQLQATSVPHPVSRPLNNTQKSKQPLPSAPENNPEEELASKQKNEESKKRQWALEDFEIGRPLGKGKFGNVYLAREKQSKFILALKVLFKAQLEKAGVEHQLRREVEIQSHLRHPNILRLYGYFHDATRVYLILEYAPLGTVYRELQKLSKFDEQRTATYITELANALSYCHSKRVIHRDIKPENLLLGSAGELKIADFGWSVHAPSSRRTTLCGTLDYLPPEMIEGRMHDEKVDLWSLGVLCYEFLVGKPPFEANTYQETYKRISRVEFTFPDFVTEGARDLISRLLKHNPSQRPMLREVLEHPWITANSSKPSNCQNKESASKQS

[10] = biological target: Tyrosine-protein kinase Lck (Homo sapiens) (UniProt P06239); test: Inhibition of human recombinant LCK at 1 uM by Z'-LYTE assay; method in brief: as §1
Tyrosine-protein kinase Lck (Homo sapiens), sequence (P06239 2-509 limits assumed): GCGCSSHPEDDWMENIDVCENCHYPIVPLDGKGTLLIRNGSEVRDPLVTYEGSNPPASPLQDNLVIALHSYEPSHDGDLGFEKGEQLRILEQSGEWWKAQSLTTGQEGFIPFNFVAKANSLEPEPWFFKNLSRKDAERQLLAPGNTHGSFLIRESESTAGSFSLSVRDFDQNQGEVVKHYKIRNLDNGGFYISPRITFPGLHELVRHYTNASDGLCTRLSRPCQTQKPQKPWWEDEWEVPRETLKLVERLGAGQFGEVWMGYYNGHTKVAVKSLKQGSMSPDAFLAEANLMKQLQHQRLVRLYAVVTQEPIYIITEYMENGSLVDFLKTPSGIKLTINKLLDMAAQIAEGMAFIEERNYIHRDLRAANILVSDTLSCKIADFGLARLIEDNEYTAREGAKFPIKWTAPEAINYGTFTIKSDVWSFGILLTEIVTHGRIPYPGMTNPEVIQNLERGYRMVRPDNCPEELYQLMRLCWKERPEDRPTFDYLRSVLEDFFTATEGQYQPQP

[11] = test system: Epidermal growth factor receptor (Homo sapiens), P00533 [L858R,T790M,C797S]; test: Inhibition of EGFR L858R/T790M/C797S triple mutant (unknown origin) expressed in mouse Ba/F3 cells assessed as inhibition of EGF-stimulated receptor phosphorylation at 500 nM incubated for 4 hrs followed by EGF stimulation for 10 mins by western blot analysis; format: cell-based; conditions: BaF3, time 250.0 min
Method in brief: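 Ba/F3 cells expressing EGFR L858R/T790M/C797S were treated for 4 h across increasing concentrations (DMSO ≤0.1%), then stimulated with 100 ng/ml EGF for 10 min. Lysates were immunoblotted for pEGFR (Tyr1068), EGFR and actin.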

[12] = biological target: T1, Epidermal growth factor receptor; format: ADME; remark: listed apart in the source
[13] = biological target: Mitogen-activated protein kinase 3 (Homo sapiens) (UniProt P27361); test: Inhibition of GST-tagged human full length recombinant ERK1 expressed in Escherichia coli at 100 to 1000 nM by Z'-LYTE assay; conditions: dose 100-1000 nM
Mitogen-activated protein kinase 3 (Homo sapiens), sequence (P27361 whole entry, the tested form may be a part): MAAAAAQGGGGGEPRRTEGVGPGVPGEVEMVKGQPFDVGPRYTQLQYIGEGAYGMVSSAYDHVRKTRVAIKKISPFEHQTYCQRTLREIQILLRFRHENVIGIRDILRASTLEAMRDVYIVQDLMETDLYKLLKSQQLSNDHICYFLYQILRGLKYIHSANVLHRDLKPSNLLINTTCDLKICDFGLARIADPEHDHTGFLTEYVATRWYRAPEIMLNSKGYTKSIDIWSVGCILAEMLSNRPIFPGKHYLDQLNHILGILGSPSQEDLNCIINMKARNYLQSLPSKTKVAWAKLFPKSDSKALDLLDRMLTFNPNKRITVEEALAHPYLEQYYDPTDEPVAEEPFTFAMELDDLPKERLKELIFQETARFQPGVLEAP

[14] = biological target: Tyrosine-protein kinase JAK1 (Homo sapiens) (UniProt P23458); test: Inhibition of GST-tagged human recombinant JAK1 (866 to 1154 residues) expressed in baculovirus expression system at 100 to 1000 nM by Z'-LYTE assay; conditions: dose 100-1000 nM
[15] = biological target: Platelet-derived growth factor receptor alpha (Homo sapiens) (UniProt P16234); test: Inhibition of GST-tagged human recombinant PDGFR alpha (550 to 1089 residues) expressed in baculovirus expression system at 100 to 1000 nM by Z'-LYTE assay; conditions: dose 100-1000 nM
[16] = biological target: Rho-associated protein kinase 1 (Homo sapiens) (UniProt Q13464); test: Inhibition of GST-tagged human recombinant ROCK1 (1 to 535 residues) expressed in baculovirus expression system at 100 to 1000 nM by Z'-LYTE assay; conditions: dose 100-1000 nM
[17] = test system: Epidermal growth factor receptor (Homo sapiens), P00533 [UNDEFINED MUTATION]; test: Inhibition of EGFR del19/T790M/C797S triple mutant (unknown origin) using fluoresceine-labelled poly-GT peptide as substrate up to 10 uM preincubated with enzyme for 3 hrs followed by substrate and ATP addition by TR-FRET assay; conditions: dose microM <=10, time 3.0 hrs

Row | SMILES | IC50 [1] [µM] | inhibition [2] [%] | inhibition [3] [%] | IC50 [4] [µM] | inhibition [5] [%] | inhibition [6] [%] | inhibition [7] [%] | inhibition [8] [%] | inhibition [9] [%] | inhibition [10] [%] | inhibition [11] [%] | IC50 [12] [µM] | inhibition [13] | inhibition [14] | inhibition [15] | inhibition [16] | inhibition [17]
1 | COc1cc(N2CCN(C(C)=O)CC2)ccc1Nc1ncc(Cl)c(Nc2ccc(NCc3ccc(S(=O)(=O)F)cc3)cc2)n1 | 0.0028 | < 25 | 100 | 0.21 | < 25 | 100 | < 25 | < 25 | 100 | 100 | 100 | 0.03 |  |  |  |  | 
2 | C#CCNC(=O)c1cc(Nc2cc(C3CC3)[nH]n2)nc(N2CCN(Cc3ccc(S(=O)(=O)F)cc3)CC2)n1 |  |  |  |  |  |  |  |  |  |  |  |  | inactive | inactive | inactive | inactive | inactive
